{
  "source": "paper PMC7583042",
  "about": "(Free radical biology & medicine, 2019)",
  "key": {"[1]": {"molecular_target": "T1, SmTGR WT (Schistosoma mansoni, UniProt Q962Y6)", "experiment": "biochemical", "type": "biochemical"}, "[2]": {"molecular_target": "T2, human GR (Homo sapiens, UniProt P00390)", "T2 sequence (P00390 1-479 isoform P00390-2)": "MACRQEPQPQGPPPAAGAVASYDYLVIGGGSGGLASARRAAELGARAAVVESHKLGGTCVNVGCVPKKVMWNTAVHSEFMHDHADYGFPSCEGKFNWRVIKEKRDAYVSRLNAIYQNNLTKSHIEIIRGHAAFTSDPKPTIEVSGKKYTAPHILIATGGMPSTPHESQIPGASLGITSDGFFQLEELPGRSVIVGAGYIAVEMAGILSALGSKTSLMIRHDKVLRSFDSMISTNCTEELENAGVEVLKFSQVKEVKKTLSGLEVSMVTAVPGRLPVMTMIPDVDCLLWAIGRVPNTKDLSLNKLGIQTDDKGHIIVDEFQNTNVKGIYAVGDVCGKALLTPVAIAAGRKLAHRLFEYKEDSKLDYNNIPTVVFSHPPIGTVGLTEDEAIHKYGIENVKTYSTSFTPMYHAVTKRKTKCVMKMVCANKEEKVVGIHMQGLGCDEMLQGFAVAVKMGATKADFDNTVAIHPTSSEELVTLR", "experiment": "biochemical", "type": "biochemical", "conditions": "for Apparent IC50 Human GR: 15 min preincubation with NADPH; for inhibition of Human GR @ 2 mM: 2 mM compound"}, "[3]": {"tested_on": "Adult S. mansoni", "experiment": "Ex vivo cultured adult worm survival", "type": "cell-based, Schistosoma mansoni", "conditions": "ex vivo culture", "method_in_brief": "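Adult worms were isolated from infected mice and held 24 h in RPMI with 10% fetal calf serum, 10 mM glutamine and 1× penicillin/streptomycin. Test compound was then added to the medium at 10 or 50 μM. Worms were observed daily and scored dead when no movement was seen after several minutes' observation. Percentage dead is reported at 144 h.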"}, "[4]": {"tested_on": "Rat TrxR", "conditions": "ref bioassay AID 588453, cited from earlier work; for IC50: read-out: Apparent IC50 Rat TrxR"}, "[5]": {"tested_on": "human glutathione S-transferase Ω−1 (GSTO1)", "conditions": "ref bioassay AID 66188991; cited from earlier work"}, "[6]": {"conditions": "pKa of the amine named in the cell; source not stated; cited from earlier work"}, "[7]": {"molecular_target": "T3, SmTGR-E330A/D334A (Schistosoma mansoni, UniProt Q962Y6, D334A/E330A)", "experiment": "SmTGR-E330A/D334A mutant inhibition, DTNB assay", "type": "biochemical"}, "[8]": {"molecular_target": "SmTGR-U597C (Schistosoma mansoni, UniProt Q962Y6)", "experiment": "biochemical"}, "[9]": {"tested_on": "SmTGR-U597C", "experiment": "biochemical", "conditions": "15 min"}, "[10]": {"molecular_target": "SmTGR WT (Schistosoma mansoni, UniProt Q962Y6, X597U)", "type": "biochemical", "conditions": "global fitting of time dependent inactivation"}, "[11]": {"tested_on": "SmTGR WT", "type": "biochemical, Schistosoma mansoni"}, "[12]": {"molecular_target": "T3, SmTGR-E330A/D334A", "experiment": "Time dependent inactivation of SmTGR-E330A/D334A", "type": "biochemical", "conditions": "global fitting of time dependent inactivation"}, "[13]": {"molecular_target": "T1, SmTGR WT", "experiment": "NADPH oxidase activity of inhibited enzyme", "type": "biochemical", "conditions": "50 μM inhibitor, 30 min, pyrogallol red"}, "[14]": {"experiment": "oQM-thiol adduct formation with Cys and GSH followed by RP-HPLC/MS", "type": "physicochemical", "conditions": "pH 7.4, ambient temperature", "method_in_brief": "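Test compound (1 mM) was incubated alone or with 1 mM Cys and GSH in 5 mM sodium phosphate, pH 7.4 (also pH 8.3), at ambient temperature. Aliquots were injected at time intervals onto C18 RP-HPLC, eluting with a 0–100% acetonitrile gradient in 0.1% formic acid. Peaks were identified by ESI-MS and CID MS/MS (−4.0 kV, m/z 125–2,000, 260 °C capillary).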"}, "[15]": {"tested_on": "Larval S. mansoni", "experiment": "Ex vivo cultured larval worm survival", "type": "cell-based, Schistosoma mansoni", "conditions": "ex vivo culture", "method_in_brief": "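Schistosomula were made by mechanical transformation of cercariae shed from infected Biomphalaria glabrata, then isolated on a Percoll gradient. They were cultured 24 h in M-199 with 10% fetal calf serum before test compound was added at 10 μM. Daily observation scored larvae dead when motionless for several minutes. Percentage dead is reported at 120 h.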"}, "[16]": {"conditions": "read-out: Apparent IC50 TGR, 15 min preincubation, NADPH present"}, "[17]": {"conditions": "read-out: IC50 (Table 2), SmTGR value repeated in Table 2"}},
  "note": "“And” between values parts separate entries of the source, which are not always exact repeats. Equal values may be shown once. “Also recorded” adds a separate entry of the source. Read-outs that look alike come from different tables or passages of the source.",
  "data": [
    {"compound": "Oc1ccc2ccccc2c1CN1CCCC1", "note": "[Compound 6]", "values": [
      {"measurement": "IC50", "setting": "[1]; [16]", "result": "28.8 ± 5.37", "unit": "µM"},
      {"measurement": "Apparent IC50 Human GR", "setting": "[2]", "result": "inactive"},
      {"measurement": "Adult S. mansoni (144 h) 50 μM, worms dead", "setting": "[3]", "result": 0, "unit": "% dead"},
      {"measurement": "Apparent IC50 Rat TrxR", "setting": "[4]", "result": "inactive"},
      {"measurement": "Apparent IC50 GSTO1", "setting": "[5]", "result": "inactive"},
      {"measurement": "pka of the leaving group upon oQM formation", "setting": "[6]", "result": "11.2 (pyrolidine)"}
    ]},
    {"compound": "Oc1ccc2ccccc2c1CN1CC=C(c2ccccc2)CC1", "note": "[Compound 5]", "values": [
      {"measurement": "IC50", "setting": "[1]; [16]", "result": "11.9 ± 3.57", "unit": "µM"},
      {"measurement": "Apparent IC50 Human GR", "setting": "[2]", "result": "inactive"},
      {"measurement": "Apparent IC50 Rat TrxR", "setting": "[4]", "result": "inactive"},
      {"measurement": "Apparent IC50 GSTO1", "setting": "[5]", "result": "inactive"}
    ]},
    {"compound": "CCOC(=O)N1CCN(Cc2c(O)ccc3ccccc23)CC1", "note": "[Compound 2]", "values": [
      {"measurement": "IC50", "setting": "[1]; [16]", "result": "0.65 ± 0.12", "unit": "µM"},
      {"measurement": "IC50", "setting": "[1]; [17]", "result": "0.65 ± 0.12", "unit": "µM"},
      {"measurement": "inhibition of Human GR @ 2 mM", "setting": "[2]", "result": 35, "unit": "% inhibition @ 2 mM"},
      {"measurement": "Adult S. mansoni (144 h) 50 μM, worms dead", "setting": "[3]", "result": 5, "unit": "% dead"},
      {"measurement": "IC50", "setting": "[4]", "result": 12.6, "unit": "µM"},
      {"measurement": "Apparent IC50 GSTO1", "setting": "[5]", "result": "inactive"}
    ]},
    {"compound": "CN(C)Cc1c(O)ccc2ccccc12", "note": "[Compound 4, 1-[(Dimethylamino)methyl]-2-naphthol]", "values": [
      {"measurement": "IC50", "setting": "[1]", "result": "11.2 ± 1.9", "unit": "µM"},
      {"measurement": "inhibition of SmTGR WT at pH 6.4", "setting": "[1]; pH 6.4, data not shown", "result": "low micromolar range"},
      {"measurement": "IC50", "setting": "[2]", "result": 1830, "unit": "µM"},
      {"measurement": "IC50", "setting": "[7]", "result": "44 ± 4.9", "unit": "µM"},
      {"measurement": "fold higher inhibitor concentration needed for E330A/D334A than for WT", "setting": "[7]; same degree of inhibition", "result": 4, "unit": "fold"},
      {"measurement": "IC50", "setting": "[8]", "result": 2000, "unit": "µM"},
      {"measurement": "fold higher apparent IC50 for SmTGR-U597C than for WT", "setting": "[9]", "result": 200, "unit": "fold"},
      {"measurement": "second order rate constant for inhibition of SmTGR WT", "setting": "[10]", "result": 45.8, "unit": "M⁻¹ s⁻¹"},
      {"measurement": "difference in inhibition rate between WT and E330A/D334A", "setting": "[11]; compound at 2 μM", "result": "about 360 fold"},
      {"measurement": "WT inhibited faster than E330A/D334A", "setting": "[11]; compound at 20 μM", "result": 3, "unit": "times"},
      {"measurement": "second order rate constant for inhibition of SmTGR E330/D334", "setting": "[12]", "result": 14.7, "unit": "M⁻¹ s⁻¹"},
      {"measurement": "induction of NADPH oxidase activity in the inhibited WT enzyme", "setting": "[13]", "result": "able to induce"},
      {"measurement": "Adult S. mansoni (144 h) 10 μM, worms dead", "setting": "[3]", "result": 0, "unit": "% dead"},
      {"measurement": "time to generate comparable amounts of oQM-thiol adduct", "setting": "[14]", "result": 24, "unit": "h"},
      {"measurement": "IC50", "setting": "[4]", "result": "31 µM and 31.6 µM"},
      {"measurement": "Apparent IC50 GSTO1", "setting": "[5]", "result": "not detected; also recorded: inactive"},
      {"measurement": "pka of the leaving group upon oQM formation", "setting": "[6]", "result": "11 (dimethylamine)"}
    ]},
    {"compound": "CN(Cc1ccccc1)Cc1c(O)ccc2ccccc12", "note": "[Compound 3]", "values": [
      {"measurement": "IC50", "setting": "[1]; [16]", "result": "0.84 ± 0.03", "unit": "µM"},
      {"measurement": "IC50", "setting": "[1]; [17]", "result": "0.84 ± 0.03", "unit": "µM"},
      {"measurement": "inhibition of Human GR @ 2 mM", "setting": "[2]", "result": 20, "unit": "% inhibition @ 2 mM"},
      {"measurement": "Adult S. mansoni (144 h) 10 μM, worms dead", "setting": "[3]", "result": 0, "unit": "% dead"},
      {"measurement": "Adult S. mansoni (144 h) 50 μM, worms dead", "setting": "[3]", "result": 24, "unit": "% dead"},
      {"measurement": "Larval S. mansoni (120 h) 10 μM, worms dead", "setting": "[15]", "result": 19, "unit": "% dead"},
      {"measurement": "Apparent IC50 Rat TrxR", "setting": "[4]", "result": "inactive"},
      {"measurement": "Apparent IC50 GSTO1", "setting": "[5]", "result": "inactive"}
    ]},
    {"compound": "Oc1ccc2ccccc2c1CN1CCCCC1", "note": "[Compound 7]", "values": [
      {"measurement": "IC50", "setting": "[1]; [16]", "result": "57.6 ± 4.57", "unit": "µM"},
      {"measurement": "Apparent IC50 Human GR", "setting": "[2]", "result": "inactive"},
      {"measurement": "Apparent IC50 Rat TrxR", "setting": "[4]", "result": "inactive"},
      {"measurement": "pka of the leaving group upon oQM formation", "setting": "[6]", "result": "11.2 (piperidine)"}
    ]},
    {"compound": "Oc1ccc2ccccc2c1CN1CCOCC1", "note": "[Compound 1, 1-(Morpholin-4-ylmethyl)-2-naphthol]", "values": [
      {"measurement": "IC50", "setting": "[1]", "result": "0.61 ± 0.09", "unit": "µM"},
      {"measurement": "IC50", "setting": "[2]", "result": "71 ± 11.7", "unit": "µM"},
      {"measurement": "IC50", "setting": "[8]", "result": 100, "unit": "µM"},
      {"measurement": "fold higher apparent IC50 for SmTGR-U597C than for WT", "setting": "[9]", "result": 200, "unit": "fold"},
      {"measurement": "second order rate constant for inhibition of SmTGR WT", "setting": "[10]", "result": 1830, "unit": "M⁻¹ s⁻¹"},
      {"measurement": "second order rate constant for inhibition of SmTGR E330/D334", "setting": "[12]", "result": 1300, "unit": "M⁻¹ s⁻¹"},
      {"measurement": "Adult S. mansoni (144 h) 10 μM, worms dead", "setting": "[3]", "result": 8, "unit": "% dead"},
      {"measurement": "Adult S. mansoni (144 h) 50 μM, worms dead", "setting": "[3]", "result": 13, "unit": "% dead"},
      {"measurement": "time to generate comparable amounts of oQM-thiol adduct", "setting": "[14]", "result": 1, "unit": "h"},
      {"measurement": "IC50", "setting": "[4]", "result": 10, "unit": "µM"},
      {"measurement": "Apparent IC50 GSTO1", "setting": "[5]", "result": "not detected; also recorded: inactive"},
      {"measurement": "pka of the leaving group upon oQM formation", "setting": "[6]", "result": "8.3 (morpholine)"}
    ]}
  ]
}
